Where a SMILES comes first, the peptide text is derived from it.
Key:
Homo sapiens = organism: Homo sapiens; test: Selectivity ratio of EC50 for human OX2 receptor to EC50 for human OX1 receptor
Orexin receptor type 2 = target: T1, Orexin receptor type 2 (Homo sapiens, UniProt O43614); test: Agonist activity at human OX2 receptor overexpressed in CHO-RD-HGA16 cells assessed as calcium mobilization after 15 mins by fluorescence assay; assay type: functional, cell-based
T1 sequence (O43614 whole entry): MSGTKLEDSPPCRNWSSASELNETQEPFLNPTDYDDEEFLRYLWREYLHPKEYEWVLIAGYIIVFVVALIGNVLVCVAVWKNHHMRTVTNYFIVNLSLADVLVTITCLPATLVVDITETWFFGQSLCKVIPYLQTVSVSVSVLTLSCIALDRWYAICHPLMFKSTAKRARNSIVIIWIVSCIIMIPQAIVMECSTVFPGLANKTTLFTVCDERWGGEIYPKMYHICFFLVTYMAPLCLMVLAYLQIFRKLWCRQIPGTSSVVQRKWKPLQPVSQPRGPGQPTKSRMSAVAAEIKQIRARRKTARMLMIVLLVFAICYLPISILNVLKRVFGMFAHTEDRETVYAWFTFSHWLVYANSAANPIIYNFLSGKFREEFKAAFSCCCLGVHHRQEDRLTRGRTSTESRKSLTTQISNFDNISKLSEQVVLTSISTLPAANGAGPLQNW

[1] = target: T2, Orexin/Hypocretin receptor type 1 (Homo sapiens, UniProt O43613); test: Agonist activity at human OX1 receptor overexpressed in CHO-RD-HGA16 cells assessed as calcium mobilization after 15 mins by fluorescence assay; assay type: functional, cell-based
T2 sequence (O43613 whole entry): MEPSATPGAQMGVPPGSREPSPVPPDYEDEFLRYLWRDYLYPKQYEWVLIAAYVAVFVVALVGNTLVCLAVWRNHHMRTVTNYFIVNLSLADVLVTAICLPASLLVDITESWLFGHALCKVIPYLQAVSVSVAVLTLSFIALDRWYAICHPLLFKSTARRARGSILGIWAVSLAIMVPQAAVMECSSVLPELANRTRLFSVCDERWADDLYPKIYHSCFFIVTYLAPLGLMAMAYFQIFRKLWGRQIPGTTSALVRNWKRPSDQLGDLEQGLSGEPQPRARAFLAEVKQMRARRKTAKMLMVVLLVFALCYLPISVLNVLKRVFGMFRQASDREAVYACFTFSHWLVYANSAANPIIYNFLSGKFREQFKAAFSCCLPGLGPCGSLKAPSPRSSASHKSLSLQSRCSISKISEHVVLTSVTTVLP
In short: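 EC50 from 8-point half-log concentration-response curves. Values are means of at least three independent experiments in duplicate, with SEM, or means of two independent duplicate experiments.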

Row | SMILES | Ratio EC50 (Homo sapiens) | EC50 (Orexin receptor type 2) | EC50 [1]
1 | CC[C@H](C)[C@H](NC(=O)CNC(=O)[C@H](C)NC(=O)[C@H](C)NC(=O)[C@H](Cc1cnc[nH]1)NC(=O)[C@H](C)NC(=O)CNC(=O)[C@H](C)NC(=O)CNC(=O)[C@H](Cc1cnc[nH]1)NC(=O)[C@H](CC(C)C)NC(=O)[C@H](CC(C)C)NC(=O)[C@H](CCC(=O)O)NC(=O)[C@@H](N)Cc1ccc(O)cc1)C(=O)N[C@@H](CC(C)C)C(=O)N[C@H](C(=O)N[C@@H](CC(C)C)C(N)=O)[C@@H](C)O (H-YELLHGAGAHAAGILTL-NH2) | 0.8 | 2320 nM | 3070 nM
2 | CC[C@H](C)[C@H](NC(=O)CNC(=O)[C@H](C)NC(=O)[C@H](C)NC(=O)[C@H](Cc1cnc[nH]1)NC(=O)[C@H](CC(N)=O)NC(=O)CNC(=O)[C@H](C)NC(=O)CNC(=O)[C@H](Cc1cnc[nH]1)NC(=O)[C@H](CC(C)C)NC(=O)[C@H](CC(C)C)NC(=O)[C@@H](CCC(=O)O)NC(=O)[C@@H](N)Cc1ccc(O)cc1)C(=O)N[C@@H](CC(C)C)C(=O)N[C@H](C(=O)N[C@@H](CC(C)C)C(N)=O)[C@@H](C)O | 2.9 | 2140 nM | 739 nM
3 | CC[C@H](C)[C@H](NC(=O)CNC(=O)[C@H](C)NC(=O)[C@@H](C)NC(=O)[C@H](Cc1cnc[nH]1)NC(=O)[C@H](CC(N)=O)NC(=O)CNC(=O)[C@H](C)NC(=O)CNC(=O)[C@H](Cc1cnc[nH]1)NC(=O)[C@H](CC(C)C)NC(=O)[C@H](CC(C)C)NC(=O)[C@H](CCC(=O)O)NC(=O)[C@@H](N)Cc1ccc(O)cc1)C(=O)N[C@@H](CC(C)C)C(=O)N[C@H](C(=O)N[C@@H](CC(C)C)C(N)=O)[C@@H](C)O | 0.7 | 1250 nM | 1900 nM
4 | CC[C@H](C)[C@H](NC(=O)CNC(=O)[C@H](C)NC(=O)[C@H](C)NC(=O)[C@H](Cc1cnc[nH]1)NC(=O)[C@H](CC(N)=O)NC(=O)CNC(=O)[C@H](C)NC(=O)CNC(=O)[C@H](Cc1cnc[nH]1)NC(=O)[C@H](CC(C)C)NC(=O)[C@H](CC(C)C)NC(=O)[C@H](CCC(=O)O)NC(=O)[C@@H]1CCCN1)C(=O)N[C@@H](CC(C)C)C(=O)N[C@H](C(=O)N[C@@H](CC(C)C)C(N)=O)[C@@H](C)O (H-PELLHGAGNHAAGILTL-NH2) | 2.4 | 3250 nM | 1370 nM
5 | CC[C@H](C)[C@H](NC(=O)CNC(=O)[C@H](C)NC(=O)[C@H](C)NC(=O)[C@H](Cc1cnc[nH]1)NC(=O)[C@H](CC(N)=O)NC(=O)CNC(=O)[C@H](C)NC(=O)CNC(=O)[C@H](Cc1cnc[nH]1)NC(=O)[C@@H](CC(C)C)NC(=O)[C@H](CC(C)C)NC(=O)[C@H](CCC(=O)O)NC(=O)[C@@H](N)Cc1ccc(O)cc1)C(=O)N[C@@H](CC(C)C)C(=O)N[C@H](C(=O)N[C@@H](CC(C)C)C(N)=O)[C@@H](C)O | 0.3 | 156 nM | 535 nM
6 | CC[C@H](C)[C@H](NC(=O)CNC(=O)[C@H](C)NC(=O)[C@H](C)NC(=O)[C@H](Cc1c[nH]cn1)NC(=O)[C@H](CC(N)=O)NC(=O)CNC(=O)[C@H](C)NC(=O)CNC(=O)[C@H](Cc1c[nH]cn1)NC(=O)[C@H](CC(C)C)NC(=O)[C@H](CC(C)C)NC(=O)[C@H](CCC(=O)O)NC(=O)[C@H](Cc1ccc(O)cc1)NC(=O)[C@H](CC(C)C)NC(=O)[C@@H](N)CCCN=C(N)N)C(=O)N[C@@H](CC(C)C)C(=O)N[C@H](C(=O)N[C@@H](CC(C)C)C(N)=O)[C@@H](C)O (H-RLYELLHGAGNHAAGILTL-NH2) | 15 | – | –
7 | CC[C@H](C)[C@H](NC(=O)CNC(=O)[C@H](C)NC(=O)[C@H](C)NC(=O)[C@H](Cc1c[nH]cn1)NC(=O)[C@H](CC(N)=O)NC(=O)CNC(=O)[C@H](C)NC(=O)CNC(=O)[C@H](Cc1c[nH]cn1)NC(=O)[C@H](CC(C)C)NC(=O)[C@H](CC(C)C)NC(=O)[C@H](CCC(=O)O)NC(=O)[C@@H](N)Cc1ccc(O)cc1)C(=O)N[C@@H](CC(C)C)C(=O)N[C@H](C(=O)N[C@@H](CC(C)C)C(N)=O)[C@@H](C)O | 23 | – | –
8 | CC[C@H](C)[C@H](NC(=O)CNC(=O)[C@H](C)NC(=O)[C@H](C)NC(=O)[C@H](Cc1cnc[nH]1)NC(=O)[C@H](CC(N)=O)NC(=O)CNC(=O)[C@H](C)NC(=O)CNC(=O)[C@H](Cc1cnc[nH]1)NC(=O)[C@H](CC(C)C)NC(=O)[C@H](CC(C)C)NC(=O)[C@H](CCC(=O)O)NC(=O)[C@H](Cc1ccc(O)cc1)NC(=O)[C@H](CC(C)C)NC(=O)[C@@H](N)CCCNC(=N)N)C(=O)N[C@@H](CC(C)C)C(=O)N[C@H](C(=O)N[C@@H](CC(C)C)C(N)=O)[C@@H](C)O (H-RLYELLHGAGNHAAGILTL-NH2) | – | 976 nM | 64 nM

Continued, values first:

Row | Ratio EC50 (Homo sapiens) | EC50 (Orexin receptor type 2) | EC50 [1] | SMILES
9 | 3.9 | 1910 nM | 493 nM | CC[C@H](C)[C@H](NC(=O)CNC(=O)[C@H](C)NC(=O)[C@H](C)NC(=O)[C@H](Cc1cnc[nH]1)NC(=O)[C@H](CC(N)=O)NC(=O)CNC(=O)[C@H](C)NC(=O)CNC(=O)[C@H](C)NC(=O)[C@H](CC(C)C)NC(=O)[C@H](CC(C)C)NC(=O)[C@H](CCC(=O)O)NC(=O)[C@@H](N)Cc1ccc(O)cc1)C(=O)N[C@@H](CC(C)C)C(=O)N[C@H](C(=O)N[C@@H](CC(C)C)C(N)=O)[C@@H](C)O (H-YELLAGAGNHAAGILTL-NH2)
10 | 5.1 | 729 nM | 143 nM | CC[C@H](C)[C@H](NC(=O)CNC(=O)[C@H](C)NC(=O)[C@H](C)NC(=O)[C@H](Cc1cnc[nH]1)NC(=O)[C@H](CC(N)=O)NC(=O)CNC(=O)[C@H](C)NC(=O)CNC(=O)[C@H](Cc1cnc[nH]1)NC(=O)[C@H](CC(C)C)NC(=O)[C@H](CC(C)C)NC(=O)[C@@H]1CCCN1C(=O)[C@@H](N)Cc1ccc(O)cc1)C(=O)N[C@@H](CC(C)C)C(=O)N[C@H](C(=O)N[C@@H](CC(C)C)C(N)=O)[C@@H](C)O (H-YPLLHGAGNHAAGILTL-NH2)
11 | 1.7 | 1990 nM | 1200 nM | CC[C@H](C)[C@H](NC(=O)CNC(=O)[C@H](C)NC(=O)[C@H](C)NC(=O)[C@H](Cc1cnc[nH]1)NC(=O)[C@H](CC(N)=O)NC(=O)CNC(=O)[C@H](C)NC(=O)CNC(=O)[C@@H]1CCCN1C(=O)[C@H](CC(C)C)NC(=O)[C@H](CC(C)C)NC(=O)[C@H](CCC(=O)O)NC(=O)[C@@H](N)Cc1ccc(O)cc1)C(=O)N[C@@H](CC(C)C)C(=O)N[C@H](C(=O)N[C@@H](CC(C)C)C(N)=O)[C@@H](C)O (H-YELLPGAGNHAAGILTL-NH2)
12 | 0.9 | 2180 nM | 2480 nM | CC[C@H](C)[C@H](NC(=O)CNC(=O)[C@H](C)NC(=O)[C@H](C)NC(=O)[C@H](Cc1cnc[nH]1)NC(=O)[C@H](CC(N)=O)NC(=O)CNC(=O)[C@H](C)NC(=O)[C@@H]1CCCN1C(=O)[C@H](Cc1cnc[nH]1)NC(=O)[C@H](CC(C)C)NC(=O)[C@H](CC(C)C)NC(=O)[C@H](CCC(=O)O)NC(=O)[C@@H](N)Cc1ccc(O)cc1)C(=O)N[C@@H](CC(C)C)C(=O)N[C@H](C(=O)N[C@@H](CC(C)C)C(N)=O)[C@@H](C)O (H-YELLHPAGNHAAGILTL-NH2)
13 | – | 187 nM | 8.29 nM | CC[C@H](C)[C@H](NC(=O)CNC(=O)[C@H](C)NC(=O)[C@H](C)NC(=O)[C@H](Cc1cnc[nH]1)NC(=O)[C@H](CC(N)=O)NC(=O)CNC(=O)[C@H](C)NC(=O)CNC(=O)[C@H](Cc1cnc[nH]1)NC(=O)[C@H](CC(C)C)NC(=O)[C@H](CC(C)C)NC(=O)[C@H](CCC(=O)O)NC(=O)[C@@H](N)Cc1ccc(O)cc1)C(=O)N[C@@H](CC(C)C)C(=O)N[C@H](C(=O)N[C@@H](CC(C)C)C(N)=O)[C@@H](C)O
